Measurements of several laboratories.
Compare with care: the assays were run in different laboratories. pEC50, pIC50: −log10 of the molar value.
Cell line: NCI-H460
Effect on: cell growth or viability

SMILES | technique | concentration | time | endpoint | result
CCCCCCCCCCCCCCCCCCOc1ccc(CC(=O)OCC[N+](CC)(CC)CC)cc1 | SRB | 10 µM | – | inhibition | 15.8%
Clc1ccc(-c2cc(CNc3cccc4cccnc34)on2)c(Cl)c1 | MTS | – | 72 h | pIC50 | < 4.00
CCCCCCCCCCCCCCCCCCOc1cccc(CC(=O)OCCC[N+](C)(C)C)c1 | SRB | 10 µM | – | inhibition | 4.47%
FC(F)(F)c1cc(OCc2cc(-c3ccccc3)no2)c2ccccc2n1 | MTS | – | 72 h | pIC50 | < 4.00
CCCCCCCCCCCCCCCCCCOCC(COP(=O)([O-])OCC[N+](C)(C)C)OC (stereo not drawn) | SRB | 10 µM | – | inhibition | 53.6%
O=C(CSc1nc2ccccc2s1)N/N=C/c1ccc(OCC(=O)Nc2ccc([N+](=O)[O-])cc2)cc1 | MTS | – | 72 h | pIC50 | < 4.00
COc1ccc(NC(=O)Nc2cccc(-c3cn(Cc4ccc(Cl)cc4)nn3)c2)cc1 | CCK-8 | 50 µM | 72 h | viability | 104%
N#Cc1ccc(-c2cc(COc3cc(C(F)(F)F)nc4ccccc34)on2)cc1 | MTS | – | 72 h | pIC50 | < 4.00
COc1ccc(NC(=O)Nc2ccc(-c3cn(Cc4ccc(C)cc4)nn3)cc2)cc1 | CCK-8 | 50 µM | 72 h | viability | 83.2%
O=C(CSc1nc2ccccc2s1)N/N=C/c1ccc(OCC(=O)Nc2cccc(Cl)c2)cc1 | MTS | – | 72 h | pIC50 | 4.53
COc1ccc(NC(=O)Nc2ccc(-c3cn(Cc4cccc(Cl)c4)nn3)cc2)cc1 | CCK-8 | 50 µM | 72 h | viability | 87.4%
FC(F)(F)c1ccc(-c2cc(CNc3cccc4cccnc34)on2)cc1 | MTS | – | 72 h | pIC50 | < 4.00
Cc1nc(NC(=O)N2CCC[C@H]2C(N)=O)sc1-c1ccnc(C(C)(C)C(F)(F)F)c1 | ATP luminescence | – | 5 days | pEC50 | 4.46
FC(F)(F)c1ccc(-c2cc(COc3cc(C(F)(F)F)nc4ccccc34)on2)cc1 | MTS | – | 72 h | pIC50 | < 4.00
COc1ccc(NC(=O)Nc2ccc(-c3cn(Cc4ccc(Br)cc4)nn3)cc2)cc1 | CCK-8 | 50 µM | 72 h | viability | 86.6%
CCCCCCCCCCCCCCCCCCOc1cccc(CC(=O)OCC[N+]2(C)CCCC2)c1 | SRB | 10 µM | – | inhibition | 4.17%
N#Cc1ccc(-c2cc(CNc3cccc4cccnc34)on2)cc1 | MTS | – | 72 h | pIC50 | < 4.00
CCCCCCCCCCCCCCCCCCOc1cccc(CC(=O)OCC[N+]2(C)CCOCC2)c1 | SRB | 10 µM | – | inhibition | 1%
FC(F)(F)c1cc(OCc2cc(-c3ccccn3)no2)c2ccccc2n1 | MTS | – | 72 h | pIC50 | < 4.00
Cc1ccccc1Cn1cc(-c2cccc(NC(=O)Nc3ccc(F)cc3)c2)nn1 | CCK-8 | 50 µM | 72 h | viability | 72.6%
CCCCCCCCCCCCCCCCCCOc1ccccc1CC(=O)OCC[N+]1(C)CCCCC1 | SRB | 10 µM | – | inhibition | 37.8%
O=C(CSc1nc2ccccc2s1)N/N=C/c1ccc(OCC(=O)Nc2cccc([N+](=O)[O-])c2)cc1 | MTS | – | 72 h | pIC50 | 4.80
COc1ccc(NC(=O)Nc2cccc(-c3cn(Cc4ccccc4C)nn3)c2)cc1 | CCK-8 | 50 µM | 72 h | viability | 80.7%
CCCCCCCCCCCCCCCCCCOc1cccc(CC(=O)OCC[N+](C)(C)C)c1 | SRB | 10 µM | – | inhibition | 2.4%
COc1ccc(NC(=O)Nc2ccc(-c3cn(Cc4ccc(Cl)cc4)nn3)cc2)cc1 | CCK-8 | 50 µM | 72 h | viability | 86.8%
CCCCCCCCCCCCCCCCCCOc1ccccc1CC(=O)OCC[N+](C)(C)C | SRB | 10 µM | – | inhibition | 86.5%
c1ccc(-c2cc(CNc3cccc4cccnc34)on2)cc1 | MTS | – | 72 h | pIC50 | < 4.00
